Tests used:
[1] = system: Human immunodeficiency virus 1; experiment: Antiviral activity against HIV1 in human PBMC; assay type: functional, organism-based
In short: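 PHA-stimulated (2-3 days) human PBM cells from seronegative donors, infected in bulk 1 h with HIV-1 LAI (100 TCID50/1 × 10⁷ cells, flask; or 200 TCID50/6 × 10⁵ cells/well, 24-well), then added to 10-fold serial compound dilutions in RPMI-1640/16% FBS/IL-2/DEAE-dextran. 5 days, 37 °C, 5% CO₂. Supernatant RT activity by poly(rA)·oligo(dT), ³H-TTP incorporation, 2 h 37 °C; EC50/EC90 by median effect method.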

PBMC = experiment: Cytotoxicity against human PBMC; assay type: functional, cell-based
In short: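 Uninfected PHA-stimulated human PBM cells, log phase, 5 × 10⁴ cells/well, exposed to 10-fold serial compound dilutions for 5 days at 37 °C, 5% CO₂. MTT overnight, formazan dissolved 5 h, read at 570 nm.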

CCRF-CEM = experiment: Cytotoxicity against human CEM cells; assay type: functional, cell-based
In short: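 Log-phase CEM T-lymphoblastoid cells seeded at 2.5 × 10³ cells/well with 10-fold serial compound dilutions, held 4 days at 37 °C, 5% CO₂. MTT dye added overnight, then stop-solubilization 5 h; absorbance at 570 nm.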

Vero = experiment: Cytotoxicity against Vero cells; assay type: functional, cell-based; conditions: Chlorocebus sabaeus
In short: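 Log-phase Vero cells seeded at 5 × 10³ cells/well with 10-fold serial compound dilutions, incubated 3 days at 37 °C, 5% CO₂. MTT dye added overnight, formazan solubilized 5 h, absorbance read at 570 nm.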

For `Cc1cn([C@@H]2S[C@H](CO)[C@H]2CO)c(=O)[nH]c1=O`, which EC50 [1] is on record?
Its EC50 is > 100 µM.

And the EC90 [1]?
Its EC90 is > 100 µM.

What about the IC50 (PBMC) of the same compound?
Its IC50 is > 100 µM.

And the IC50 (CCRF-CEM)?
Its IC50 is > 100 µM.

And the IC50 (Vero)?
Its IC50 is > 100 µM.

`Cc1cn([C@H]2C[C@H](N=[N+]=[N-])[C@@H](CO)O2)c(=O)[nH]c1=O` [ZIDOVUDINE] was tested. Which EC90 [1] did it give?
The EC90 was 0.01 µM.

And the IC50 (PBMC)?
Its IC50 is > 100 µM.

Which EC50 [1] does the source give for `Nc1ccn([C@@H]2S[C@H](CO)[C@H]2CO)c(=O)n1` here?
Its EC50 is 1.3 µM.

And the EC90 [1]?
Its EC90 is 5.3 µM.

And the IC50 (PBMC)?
Its IC50 is ≤ 1 µM.

And the IC50 (CCRF-CEM)?
Its IC50 is 4.3 µM.

What about the IC50 (Vero) of the same compound?
The IC50 was 54.8 µM.

`Nc1ncnc2c1ncn2[C@@H]1S[C@H](CO)[C@H]1CO` was tested. Which EC50 [1] did it give?
Its EC50 is > 100 µM.

And the EC90 [1]?
Its EC90 is > 100 µM.

What about the IC50 (PBMC) of the same compound?
Its IC50 is > 100 µM.

What about the IC50 (CCRF-CEM) of the same compound?
The IC50 was > 100 µM.

And the IC50 (Vero)?
Its IC50 is > 100 µM.

For `Cc1cn([C@H]2S[C@@H](CO)[C@@H]2CO)c(=O)[nH]c1=O`, which EC50 [1] is on record?
Its EC50 is > 100 µM.

What about the EC90 [1] of the same compound?
Its EC90 is > 100 µM.

And the IC50 (PBMC)?
The IC50 was > 100 µM.

And the IC50 (CCRF-CEM)?
The IC50 was > 100 µM.

And the IC50 (Vero)?
The IC50 was > 100 µM.

What does the source list for `O=c1ccn([C@@H]2S[C@H](CO)[C@H]2CO)c(=O)[nH]1`?
EC50 [1]: 6.9 µM; EC90 [1]: 23.1 µM; IC50 (PBMC): 8.5 µM; IC50 (CCRF-CEM): 4.9 µM; IC50 (Vero): > 100 µM

What does the source list for `O=c1ccn([C@H]2S[C@@H](CO)[C@@H]2CO)c(=O)[nH]1`?
EC50 [1]: > 100 µM; EC90 [1]: > 100 µM; IC50 (PBMC): > 100 µM; IC50 (CCRF-CEM): > 100 µM; IC50 (Vero): > 100 µM

Which results are given for `Nc1nc(=O)n([C@@H]2S[C@H](CO)[C@H]2CO)cc1Cl`?
EC50 [1]: > 100 µM; EC90 [1]: > 100 µM; IC50 (PBMC): > 100 µM; IC50 (CCRF-CEM): > 100 µM; IC50 (Vero): > 100 µM

Which results are given for `Nc1nc(O)c2ncn([C@H]3S[C@@H](CO)[C@@H]3CO)c2n1`?
EC50 [1]: > 100 µM; EC90 [1]: > 100 µM; IC50 (PBMC): > 100 µM; IC50 (CCRF-CEM): > 100 µM; IC50 (Vero): > 100 µM

For `OC[C@H]1[C@H](CO)S[C@@H]1n1cnc2c(O)ncnc21`, which EC50 [1] is on record?
The EC50 was > 100 µM.

What about the EC90 [1] of the same compound?
Its EC90 is > 100 µM.

And the IC50 (PBMC)?
Its IC50 is > 100 µM.

What about the IC50 (CCRF-CEM) of the same compound?
The IC50 was > 100 µM.

What about the IC50 (Vero) of the same compound?
The IC50 was > 100 µM.

`OC[C@H]1[C@H](n2cnc3c(O)ncnc32)S[C@@H]1CO` was tested. Which EC50 [1] did it give?
Its EC50 is > 100 µM.

And the EC90 [1]?
The EC90 was > 100 µM.

And the IC50 (PBMC)?
Its IC50 is > 100 µM.

And the IC50 (CCRF-CEM)?
The IC50 was > 100 µM.

What about the IC50 (Vero) of the same compound?
Its IC50 is > 100 µM.

Which results are given for `Nc1nc(O)c2ncn([C@@H]3S[C@H](CO)[C@H]3CO)c2n1`?
EC50 [1]: > 100 µM; EC90 [1]: > 100 µM; IC50 (PBMC): > 100 µM; IC50 (CCRF-CEM): > 100 µM; IC50 (Vero): > 100 µM

How did the EC50 [1] turn out when `Nc1nc(=O)n([C@@H]2S[C@H](CO)[C@H]2CO)cc1F` was run?
Its EC50 is 5.8 µM.

And the EC90 [1]?
Its EC90 is 13.9 µM.

What about the IC50 (PBMC) of the same compound?
Its IC50 is < 1 µM.

And the IC50 (CCRF-CEM)?
The IC50 was 19 µM.

And the IC50 (Vero)?
Its IC50 is > 100 µM.

What does the source list for `Nc1nc(=O)n([C@@H]2S[C@H](CO)[C@H]2CO)cc1Br`?
EC50 [1]: 11.5 µM; EC90 [1]: 41.9 µM; IC50 (PBMC): > 100 µM; IC50 (CCRF-CEM): 1.8 µM; IC50 (Vero): > 100 µM

`Nc1ncnc2c1ncn2[C@H]1S[C@@H](CO)[C@@H]1CO` was tested. Which EC50 [1] did it give?
The EC50 was > 100 µM.

What about the EC90 [1] of the same compound?
The EC90 was > 100 µM.

And the IC50 (PBMC)?
Its IC50 is > 100 µM.

And the IC50 (CCRF-CEM)?
The IC50 was > 100 µM.

What about the IC50 (Vero) of the same compound?
The IC50 was > 100 µM.

How did the EC50 [1] turn out when `Nc1ccn([C@H]2S[C@@H](CO)[C@@H]2CO)c(=O)n1` was run?
Its EC50 is 14.1 µM.

What about the EC90 [1] of the same compound?
The EC90 was 47.6 µM.

And the IC50 (PBMC)?
The IC50 was 13.1 µM.

And the IC50 (CCRF-CEM)?
The IC50 was 45.6 µM.

What about the IC50 (Vero) of the same compound?
The IC50 was > 100 µM.

Source: ChEMBL document CHEMBL1138188, “Synthesis and anti-HIV activity of D- and L-thietanose nucleosides” (J Med Chem, 2006)
